Experimental findings from PMC11960622 (RSC Advances, 2025) are described below.

Experiment [1] deals with A549 cells. The experiment can be described thus: MTT cytotoxicity assay, A549. It is filed as cell-based. To be noted: for IC50: Homo sapiens, A549, 72 h, read-out: IC50 A549; for fold more toxic to A549 cells than VERO normal cells: selectivity VERO/A549. The method, boiled down: (§1)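 ATCC cells in RPMI 1640 with 10% heat-inactivated FBS and penicillin/streptomycin, 37 °C, 5% CO2. Trypsinized cells seeded at 1000–2000 per well, grown 24 h, then exposed 72 h to free or Cs/PVA-nanogel-loaded test compound (0.1, 10, 100, 1000 μM). MTT 2 h, formazan dissolved in acidified isopropanol, A570 read. Viability expressed versus control; IC50 derived.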

Experiment [2] concerns HCT116 cells. The experiment is described as follows: MTT cytotoxicity assay, HCT116. To be noted: for IC50: Homo sapiens, HCT-116, 72 h, read-out: IC50 HCT116; for fold more toxic to HCT-116 cells than normal VERO cells: selectivity VERO/HCT-116. It is filed as cell-based.
Experiment [3] deals with HepG2 cells. The experiment can be described thus: MTT cytotoxicity assay, HepG2. It is filed as cell-based. Particulars: for IC50: Homo sapiens, HepG2, 72 h, read-out: IC50 HepG2; for fold toxic to HepG-2 cells than ordinary VERO cells: selectivity VERO/HepG-2. The method, boiled down:
as §1

In experiment [4] the test system is MCF-7 cells. The experiment is described as follows: MTT cytotoxicity assay, MCF-7. Particulars: for IC50: Homo sapiens, MCF7, 72 h, read-out: IC50 MCF-7; for fold more toxic to MCF-7 cells than ordinary VERO cells: selectivity VERO/MCF-7. The format is cell-based. An outline of the steps:
as §1

Experiment [5] relates to calf thymus DNA. The experiment can be described thus: DNA/methyl green assay. Particulars: read-out: DNA binding IC50; methyl green displacement, 24 h, pH 7.5. The method, boiled down:
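Calf thymus DNA (10 mg) and methyl green (20 mg) in 100 mL 0.05 M Tris–HCl pH 7.5 with 7.5 mM MgSO4, stirred 24 h at 37 °C. Ethanol solutions of test compounds at 10, 100 and 1000 μM were dried under vacuum in wells, then complex added. Incubated at room temperature in the dark; A642.5–645 read at 24 h, normalized to untreated complex; IC50 fitted. Doxorubicin control.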

Experiment [6] addresses topo-II enzyme. The experiment can be described thus: In vitro topoisomerase II inhibitory activity. It is filed as biochemical. Particulars: read-out: Topo-II assay IC50.

`NC1=NN(c2ccc([N+](=O)[O-])cc2[N+](=O)[O-])C(=O)C1N=Nc1ccccc1C(=O)O` (stereo not drawn) [Compound 3, 2-((3-Amino-1-(2,4-dinitrophenyl)-5-oxo-4,5-dihydro-1H-pyrazol-4-yl)diazenyl)benzoic acid]: the IC50 came out at 6.1 ± 0.5 µM in experiment [1]; 11 ± 1.1 µM in experiment [2]; 8.95 ± 0.5 µM in experiment [3]; 8.65 ± 0.8 µM in experiment [4]; 38.6 ± 3.8 µM in experiment [5]; 1.49 ± 0.4 µM in experiment [6]. Besides, the “fold more toxic to A549 cells than VERO normal cells” value in experiment [1] is reported as 8.92 fold. In addition, the “fold more toxic to HCT-116 cells than normal VERO cells” value in experiment [2] is given as 4.95 fold. The “fold toxic to HepG-2 cells than ordinary VERO cells” value (“fold toxic” below) in experiment [3] is given as 6.08 fold. For the same molecule, in experiment [4], the “fold more toxic to MCF-7 cells than ordinary VERO cells” value came out at 6.29 fold.
On to `NC1=NN(C(=O)C=Cc2ccccc2)C(=O)C1N=Nc1ccccc1C(=O)O` (stereo not drawn) [Compound 2, 2-((3-Amino-1-cinnamoyl-5-oxo-4,5-dihydro-1H-pyrazol-4-yl)diazenyl)benzoic acid], for which the IC50 in experiment [1] is 6.3 ± 0.5 µM; in experiment [2] it was 10.6 ± 1.5 µM; in experiment [3], 8.8 ± 0.5 µM; in experiment [4], 8.3 ± 0.5 µM; in experiment [5], 37 ± 3.9 µM; in experiment [6], 1.31 ± 0.4 µM. The “fold more toxic to A549 cells than VERO normal cells” value in experiment [1] is given as 9.48 fold. Further, in experiment [2], the “fold more toxic to HCT-116 cells than normal VERO cells” value was found to be 5.63 fold. The “fold toxic” value in experiment [3] is on record as 6.78 fold. The “fold more toxic to MCF-7 cells than ordinary VERO cells” value in experiment [4] stood at 7.19 fold.
As for `COc1cccc2c1C(=O)c1c(O)c3c(c(O)c1C2=O)C[C@@](O)(C(=O)CO)C[C@@H]3O[C@H]1C[C@H](N)[C@H](O)[C@H](C)O1` [Doxorubicin, reference compound], the values for the IC50 in experiment [1], in experiment [5] and in experiment [6] were 8.54 ± 0.8 µM, 31.3 ± 1.8 µM and 0.94 ± 0.4 µM, respectively.
On to `NC1=NC(=NS(=O)(=O)c2ccc(N)cc2)NC(=O)C1N=Nc1ccccc1C(=O)O` (stereo not drawn) [Compound 4, 2-((4-Amino-2-(((4-aminophenyl)sulfonyl)imino)-6-oxo-1,2,5,6-tetrahydropyrimidin-5-yl)diazenyl)-benzoic acid], for which the IC50 came to 5.5 ± 0.5 µM in experiment [1]; 9.77 ± 1.1 µM in experiment [2]; 7.12 ± 0.5 µM in experiment [3]; 7.85 ± 0.5 µM in experiment [4]; 36 ± 3.5 µM in experiment [5]; 1.2 ± 0.4 µM in experiment [6]. The “fold more toxic to A549 cells than VERO normal cells” value in experiment [1] came out at 10.44 fold. In addition, the “fold more toxic to HCT-116 cells than normal VERO cells” value in experiment [2] was 5.88 fold. In addition, the “fold toxic” value in experiment [3] was 8.07 fold. Besides, the “fold more toxic to MCF-7 cells than ordinary VERO cells” value in experiment [4] amounted to 7.32 fold.
